Statin myotox sup: suppression of simvastatin myotoxicity; rescue of ATP level, % at 7.49 µM; C2C12 myotubes + simvastatin, ATP luminescence, 48 h; scaled: DMSO 0, geranylgeraniol control 100; actives 0.78% (n = 330,000);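 active = mean ATP rescue above about 67%, or every replicate alone reaching that limit, limit read from the data, passing the limit was not always enough; inconclusive = no clear call, values can overlap the other calls; inactive = mean under the limit and some replicate under it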;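 also: myotubes were challenged with 10 µM simvastatin during compound exposure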
rRNA inh HTS: inhibits bacterial ribosomal RNA function over humanized ribosomes | E. coli WT GFP vs humanized-ribosome RFP mutants, fluorescence, 24 h; active compounds read low; DMSO median 0, no signal -100 | GFP signal change (wild-type ribosome), % (test concentration not listed) | actives 1.6% (n = 350,000);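 active = significant combined selectivity score with lowered wild-type GFP, culture density cut under 30%, mutant RFP and density less affected; inactive = any of these conditions unmet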
FGF22 binding: shifts melting point of recombinant human FGF22. recombinant FGF22 thermal shift, SYPRO orange fluorescence; percent of sucrose octasulfate shift, DMSO zero. activity (Tm shift, normalised), % at 9.99 µM. actives 1.5% (n = 340,000). AID 651658;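 active = mean Tm shift, scaled 0 neutral to 100 positive control, at about 1.3% or above, every replicate too, limit read from the data; inconclusive = no clear call, values can overlap the other calls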
Target sequence (Q9HCT0 whole entry, looked up): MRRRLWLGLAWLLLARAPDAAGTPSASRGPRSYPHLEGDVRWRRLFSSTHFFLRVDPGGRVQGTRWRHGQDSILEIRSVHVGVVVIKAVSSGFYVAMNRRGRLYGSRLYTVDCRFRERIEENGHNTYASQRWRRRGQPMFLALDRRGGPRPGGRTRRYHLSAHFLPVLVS
FN deposition inh: fibronectin deposition inhibition; AH1F fibroblasts, Alexa488-fibronectin deposition fluorescence, overnight; inhibition, % at 12.6 µM; actives 0.086% (n = 350,000);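 active = mean inhibition across replicates of 30% or more, regardless of how many single replicates reach that level; inconclusive = mean under 30% yet at least half of replicates reach 30%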;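 also: positive control wells lacked labelled fibronectin entirely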
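Measured by – fluorescence 485/525 nm · System – AH1F fibroblast monolayer, labelled fibronectin deposition · Amount – 10000 cells per well · Buffer or medium – serum-reduced DMEM (2% serum) · Doses – single dose, pinned · Also added – fluorescent fibronectin at 24 nM final · Schedule – 1 h cell attachment, overnight exposure to compound and label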
E-selectin induc: induces E-selectin expression in human endothelial cells | actives 0.37% (n = 260,000) | P16581 | HUVEC E-selectin immunofluorescence imaging; normalized: neutral wells 0, TNF-alpha wells 100 | activation, % at 7.58 µM | AID 686992;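 active = mean E-selectin-positive cell signal at least 10% of the positive control, reached in at least 60% of replicates, without over 20% cell loss; inconclusive = no rule given, readout overlaps actives, possibly toxicity-flagged; inactive = the rest, including those meeting only one limit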
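System: HUVEC, human umbilical vein endothelial cells; quantity: 3,000 cells/well; buffer or medium: EGM-2 medium, gelatin-coated wells; dosing: single-point compound dose; detection: immunofluorescence imaging; evaluation: % PE-positive cells; benchmarks: TNF-alpha, DMSO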
SIRT5 block: blocks human SIRT5 desuccinylation of peptide; Q9NXA8; Purified SirT5, succinyl-peptide AMC, trypsin-coupled fluorescence; inhibition, % at 15 µM; actives 1.1% (n = 330,000); in the data active = inhibition above about 15%; inconclusive = no clear call, values can overlap the other calls
Target sequence (Q9NXA8 whole entry, looked up): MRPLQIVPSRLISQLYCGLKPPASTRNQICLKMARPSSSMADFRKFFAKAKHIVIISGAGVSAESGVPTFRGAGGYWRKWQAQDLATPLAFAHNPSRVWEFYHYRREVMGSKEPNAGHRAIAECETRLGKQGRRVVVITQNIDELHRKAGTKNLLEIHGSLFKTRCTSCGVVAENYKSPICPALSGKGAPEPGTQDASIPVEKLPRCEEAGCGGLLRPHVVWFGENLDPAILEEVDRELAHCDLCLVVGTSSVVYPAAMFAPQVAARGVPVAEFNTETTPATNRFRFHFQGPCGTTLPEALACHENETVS
Numbers without * were called inactive; ? = inconclusive; . = not tested or not shown. A selection: hits, their analogues and other compounds. The true share with any hit is near 4%.

SMILES	Statin myotox sup	rRNA inh HTS	FGF22 binding	FN deposition inh	E-selectin induc	SIRT5 block
CN1CCc2c1nc1ccccc1c2N=C1CCCN1Cc1ccccc1	.	-12	43*	3	3	-2
Cc1ccc(/C=N/N2CCN(Cc3ccc(Cl)cc3)CC2)o1	81*	.	.	.	.	.
CSCCC(NC(=O)c1ccccc1)C(=O)NCCCSc1ccccc1 (centres undefined)	-5	-23*	0	-5	.	0
Cc1cc(OCC(=O)NCCc2ccc(Cl)cc2)c2c(C)cc(=O)oc2c1	-18	0	43*	6	1	-8
CC1=C(C#N)c2nc(N)c(C#N)c(C)c2/C1=C\c1ccc(OCC(=O)O)c(Cl)c1	.	9	1	3	1	19*
O=C(O)c1ccccc1C(=O)N1N=C2/C(=C/c3cccc([N+](=O)[O-])c3)CCCC2C1c1cccc([N+](=O)[O-])c1 (centres undefined)	.	-5	2.3*	3	3	24*
CCC(=O)Nc1ccc2c(c1)OC[C@@H](C)N(C(=O)CC)C[C@@H](C)[C@H](OC)CN(C)C2=O	4	3	.	-4	0	.
COc1ccc(S(=O)(=O)Nc2ccc3c(c2)C(=O)N([C@H](C)CO)C[C@@H](C)[C@@H](CN(C)S(=O)(=O)c2ccc(F)cc2)OCCCC[C@H](C)O3)cc1	141*	-2	0	.	0	10
CCC(=O)NC(=S)Nc1ccc(NC(=O)c2ccccc2[N+](=O)[O-])cc1	.	-22*	0	2	.	.
COc1ccc(S(=O)(=O)N2CCOCC2)cc1NC(=O)c1cc2c(s1)CCCC2	.	.	.	0	0	.
COc1ccccc1NC(=O)N[C@@H]1CC[C@H](CC(=O)NCc2ccc(Cl)c(Cl)c2)O[C@H]1CO	10	-12	0	1	0	-3
COc1ccc(S(=O)(=O)Nc2ccc3c(c2)CC(=O)N([C@@H](C)CO)C[C@@H](C)[C@@H](CN(C)Cc2ccc(C(F)(F)F)cc2)O3)cc1	23	-4	-1	-5	0	5
COc1ccc(Cn2c(O)c(C=Nc3ccccc3C(=O)O)c3ccccc3c2=O)cc1	.	-13	1	2	.	0
CSc1ccc(C(=O)C2CCCN(C(=O)c3ccc4c(c3)OCO4)C2)cc1 (centres undefined)	16	-40	0	9	.	16*
Fc1ccc(NC(=S)NCCN2CCOCC2)cc1	.	13	0	6	1	-2
CCc1nc2oc3ccccc3c(=O)c2c(=O)n1-c1ccccc1	0	.	.	-2	-1	.
CC(C)C#Cc1cnc2c(c1)C(=O)N([C@@H](C)CO)C[C@H](C)[C@@H](CN(C)Cc1ccccc1)O2	17	0	0	-6	-2	-3
O=C(CN(C(=O)c1csnn1)c1ccc(Cl)cc1)NC1CCCC1	-1	.	0	-4	.	-3
Cc1csc(NC(=O)CSc2sc3c(O)cc(=O)[nH]c3c2C#N)n1	37	0	0	13	0	42*
CC(=O)NS(=O)(=O)c1ccc(N2C(=O)c3ccccc3C2=O)cc1	.	-6	0	-9	0	15*
O=C(C[n+]1ccccc1)N/N=C/c1ccc(F)cc1	.	20	0	.	.	112*
O=C(NC(=S)Nc1ccc(CN2CCOCC2)cc1)c1ccco1	.	-4	0	-3	.	-2
CC(C)Cc1nc2ccccc2[nH]1	0	14	0	3	0	1
C=CCN1C(=O)/C(=C\C=C2\N(C)c3ccccc3C2(C)C)SC1=S	.	15	44*	8	.	-1
Cc1ccc(S(=O)(=O)N2CCOCC2)cc1NC(=O)COC(=O)c1n[nH]c(=O)c2ccccc12	.	1	0	6	3	16*
SMILES	Statin myotox sup	rRNA inh HTS	FGF22 binding	FN deposition inh	E-selectin induc	SIRT5 block
COc1ccc(-n2nc(C(=O)NCC(=O)NCC3COc4ccccc4O3)c3ccccc3c2=O)cc1 (centres undefined)	.	-10	43*	-1	.	0
O=c1ccn(Cc2ccccc2)c2ccccc12	22	-1	0	-5	0	36*
COc1ccc(C(=O)Nc2ccc3c(c2)C(=O)N(C)C[C@@H](OC)[C@@H](C)CN(C)[C@H](C)CO3)cc1	-1	4	0	5	2	2
O=C(COC(=O)C1CC2C=CC1C2)NCc1ccc(F)cc1 (centres undefined)	.	.	.	3	.	.
COc1ccc(C(=O)N/N=C/c2c[nH]c3ccccc23)cc1	-5	7	0	3	.	2
O=C(CSc1cccc2cccc(Cl)c12)OCC(=O)N1CCN(C(=O)c2ccco2)CC1	.	.	.	-1	.	.
COc1ccc(S(=O)(=O)N(C)C[C@@H]2Oc3ccc(NC(=O)Nc4ccc(C(F)(F)F)cc4)cc3CC(=O)N([C@H](C)CO)C[C@@H]2C)cc1	-161	2	0	.	2	9
C#CCNC(=O)C[C@@H]1C[C@@]2(C(=O)OCC)CCCC=C2N(CCCCCCCC)C1=O	.	14	0	.	0	17*
CCNC(=S)NCc1ccc(F)cc1	.	6	0	-2	-1	-2
O=C(C[C@@H]1C=C[C@H](NC(=O)Cc2cccnc2)[C@@H](CO)O1)Nc1ccccc1	2	1	0	.	0	0
COc1ccc(S(=O)(=O)N2CCOCC2)cc1NC(=O)CSc1nc(C)c(C)c(C)n1	-6	4	0	.	-1	.
CCOC(=O)C1=C(N)OC2=C(C(=O)CC(C)(C)C2)C1c1ccc(C)s1 (centres undefined)	.	0	44*	-2	0	-1
CCCCc1nc2sc3c(=O)n(N)cnc3c2c2c1CCC2	5	11	43*	-6	0	6
CN(C)c1nc(Cl)nc(N(C#N)CCOc2ccccc2)n1	.	-30	43*	16	2	0
O=C(N/N=C/c1cccs1)c1ccc(-n2cccc2)cc1	.	-23*	0	11	.	-4
CCOC(=O)N1CCN(CC(O)COCCC23CC4CC(CC(C4)C2)C3)CC1 (centres undefined)	-22	.	.	.	.	.
CCN(CC)C(=O)C1=C(C)N(Cc2ccccc2)C(=O)C(CC(=O)NCc2ccco2)C1 (centres undefined)	3	2	43*	2	0	.
CCOc1ccccc1C(=O)N1CCN(c2cccc(Cl)c2)CC1	-136	.	.	-13	.	.
Cc1ccc(NC(=O)c2ccc(NCCCN3CCC(C)CC3)c([N+](=O)[O-])c2)cc1F	.	-25*	0	-2	-1	0
O=C(Nc1ccc(OCc2ccccc2)cc1)Nc1ccccc1C(=O)NCCCN1CCOCC1	-12	-22*	0	-13	1	-4
CCN(CC)CCNC(=O)c1ccc(Sc2ccc(Cl)cc2)c(NC(C)=O)c1	.	12	45*	-2	0	0

Screening results: PubChem, Broad Institute
